# System: U2OS
# Assay: Multiplex assay against U2OS
# Assay type: toxicity, cell-based
# Conditions: human
# Method in brief: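 At seeding, live cells were stained with Hoechst33342, BioTracker Green Microtubule Cytoskeleton Dye, MitoTracker Red and Annexin V Alexa Fluor 680. After compound addition they were imaged on a CQ1 microscope at 37°C and 5% CO2, and CellPathfinder machine-learning gating sorted them into Hoechst high-intensity objects or normal cells, with normal cells further split into healthy, pyknosed or fragmented nuclei and pyknosed cells into mitotic or apoptotic. Tubulin, mitochondrial-mass and membrane-permeability phenotypes are given as per cents of cells with healthy nuclei.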
# [1] = 12 h, 1 µM, compound concentration 1 uM, replicate 1
# [2] = 12 h, 1 µM, compound concentration 1 uM, replicate 2
# [3] = 12 h, 10 µM, compound concentration 10 uM, replicate 1
# [4] = 12 h, 10 µM, compound concentration 10 uM, replicate 2
# [5] = 24 h, 1 µM, compound concentration 1 uM, replicate 1
# [6] = 24 h, 1 µM, compound concentration 1 uM, replicate 2
# [7] = 24 h, 10 µM, compound concentration 10 uM, replicate 1
# [8] = 24 h, 10 µM, compound concentration 10 uM, replicate 2
# [9] = 48 h, 1 µM, compound concentration 1 uM, replicate 1
# [10] = 48 h, 1 µM, compound concentration 1 uM, replicate 2
# [11] = 48 h, 10 µM, compound concentration 10 uM, replicate 1
# [12] = 48 h, 10 µM, compound concentration 10 uM, replicate 2
structure (smiles),measurement,setting,value
O=C(NCCNCC(O)COc1ccc(O)cc1)N1CCOCC1.O=C(NCCNCC(O)COc1ccc(O)cc1)N1CCOCC1.O=C(O)/C=C/C(=O)O (stereo unspecified) [XAMOTEROL FUMARATE],Population Apoptotic (%),[1],71%
same,Population Fragmented Nuclei (%),[1],27%
same,Population Healthy Nuclei (%),[1],66%
same,Population Hoechst High Intensity Objects (%),[1],2%
same,Population Membrane Permeable-Phenotype (%),[1],6%
same,Population Mitochondria Different-Phenotype (%),[1],1%
same,Population Mitotic Cells (%),[1],28%
same,Population Normal (%),[1],97%
same,Population Pyknosed Nuclei (%),[1],5%
same,Population Tubulin-Different-Phenotype (%),[1],2%
same,Total Cell Count,[1],265
same,Population Apoptotic (%),[2],83%
same,Population Fragmented Nuclei (%),[2],19%
same,Population Healthy Nuclei (%),[2],68%
same,Population Hoechst High Intensity Objects (%),[2],3%
same,Population Membrane Permeable-Phenotype (%),[2],13%
same,Population Mitotic Cells (%),[2],16%
same,Population Normal (%),[2],96%
same,Population Pyknosed Nuclei (%),[2],11%
same,Population Tubulin-Different-Phenotype (%),[2],5%
same,Total Cell Count,[2],110
same,Population Apoptotic (%),[3],92%
same,Population Fragmented Nuclei (%),[3],28%
same,Population Healthy Nuclei (%),[3],60%
same,Population Hoechst High Intensity Objects (%),[3],0%
same,Population Membrane Permeable-Phenotype (%),[3],6%
same,Population Mitochondria Different-Phenotype (%),[3],2%
same,Population Mitotic Cells (%),[3],7%
same,Population Normal (%),[3],99%
same,Population Pyknosed Nuclei (%),[3],11%
same,Population Tubulin-Different-Phenotype (%),[3],4%
same,Total Cell Count,[3],239
same,Population Apoptotic (%),[4],100%
same,Population Fragmented Nuclei (%),[4],15%
same,Population Healthy Nuclei (%),[4],73%
same,Population Hoechst High Intensity Objects (%),[4],4%
same,Population Membrane Permeable-Phenotype (%),[4],4%
same,Population Mitochondria Different-Phenotype (%),[4],3%
same,Population Mitotic Cells (%),[4],0%
same,Population Normal (%),[4],95%
same,Population Tubulin-Different-Phenotype (%),[4],7%
same,Total Cell Count,[4],118
same,Population Apoptotic (%),[5],85%
same,Population Fragmented Nuclei (%),[5],24%
same,Population Healthy Nuclei (%),[5],68%
same,Population Hoechst High Intensity Objects (%),[5],0%
same,Population Membrane Permeable-Phenotype (%),[5],5%
same,Population Mitochondria Different-Phenotype (%),[5],0%
same,Population Mitotic Cells (%),[5],15%
same,Population Normal (%),[5],99%
same,Population Pyknosed Nuclei (%),[5],6%
same,Population Tubulin-Different-Phenotype (%),[5],1%
same,Total Cell Count,[5],312
same,Population Apoptotic (%),[6],80%
same,Population Fragmented Nuclei (%),[6],18%
same,Population Healthy Nuclei (%),[6],69%
same,Population Hoechst High Intensity Objects (%),[6],1%
same,Population Membrane Permeable-Phenotype (%),[6],10%
same,Population Mitochondria Different-Phenotype (%),[6],4%
same,Population Mitotic Cells (%),[6],20%
same,Population Normal (%),[6],98%
same,Population Pyknosed Nuclei (%),[6],11%
same,Population Tubulin-Different-Phenotype (%),[6],5%
same,Total Cell Count,[6],129
same,Population Apoptotic (%),[7],89%
same,Population Fragmented Nuclei (%),[7],22%
same,Population Healthy Nuclei (%),[7],66%
same,Population Hoechst High Intensity Objects (%),[7],1%
same,Population Membrane Permeable-Phenotype (%),[7],6%
same,Population Mitochondria Different-Phenotype (%),[7],2%
same,Population Mitotic Cells (%),[7],10%
same,Population Normal (%),[7],98%
same,Population Pyknosed Nuclei (%),[7],10%
same,Population Tubulin-Different-Phenotype (%),[7],2%
same,Total Cell Count,[7],270
same,Population Apoptotic (%),[8],78%
same,Population Fragmented Nuclei (%),[8],16%
same,Population Healthy Nuclei (%),[8],70%
same,Population Mitotic Cells (%),[8],21%
same,Population Pyknosed Nuclei (%),[8],12%
same,Population Tubulin-Different-Phenotype (%),[8],6%
same,Total Cell Count,[8],152
same,Population Apoptotic (%),[9],90%
same,Population Fragmented Nuclei (%),[9],18%
same,Population Healthy Nuclei (%),[9],75%
same,Population Hoechst High Intensity Objects (%),[9],1%
same,Population Membrane Permeable-Phenotype (%),[9],4%
same,Population Mitochondria Different-Phenotype (%),[9],2%
same,Population Mitotic Cells (%),[9],9%
same,Population Normal (%),[9],98%
same,Population Pyknosed Nuclei (%),[9],6%
same,Population Tubulin-Different-Phenotype (%),[9],2%
same,Total Cell Count,[9],472
same,Population Apoptotic (%),[10],91%
same,Population Fragmented Nuclei (%),[10],23%
same,Population Healthy Nuclei (%),[10],62%
same,Population Hoechst High Intensity Objects (%),[10],2%
same,Population Membrane Permeable-Phenotype (%),[10],6%
same,Population Mitochondria Different-Phenotype (%),[10],3%
same,Population Mitotic Cells (%),[10],8%
same,Population Normal (%),[10],97%
same,Population Pyknosed Nuclei (%),[10],13%
same,Population Tubulin-Different-Phenotype (%),[10],4%
same,Total Cell Count,[10],171
same,Population Apoptotic (%),[11],89%
same,Population Fragmented Nuclei (%),[11],18%
same,Population Healthy Nuclei (%),[11],68%
same,Population Hoechst High Intensity Objects (%),[11],1%
same,Population Membrane Permeable-Phenotype (%),[11],2%
same,Population Mitochondria Different-Phenotype (%),[11],1%
same,Population Mitotic Cells (%),[11],10%
same,Population Normal (%),[11],98%
same,Population Pyknosed Nuclei (%),[11],12%
same,Population Tubulin-Different-Phenotype (%),[11],2%
same,Total Cell Count,[11],392
same,Population Apoptotic (%),[12],94%
same,Population Fragmented Nuclei (%),[12],17%
same,Population Healthy Nuclei (%),[12],73%
same,Population Hoechst High Intensity Objects (%),[12],2%
same,Population Membrane Permeable-Phenotype (%),[12],4%
same,Population Mitochondria Different-Phenotype (%),[12],4%
same,Population Mitotic Cells (%),[12],5%
same,Population Normal (%),[12],97%
same,Population Pyknosed Nuclei (%),[12],9%
same,Population Tubulin-Different-Phenotype (%),[12],6%
same,Total Cell Count,[12],206

# Source: ChEMBL document CHEMBL5058577, “EUbOPEN Chemogenomics Library 2 (Multiplex)” (2022)
